Measurements published in ChEMBL document CHEMBL3769393, “Chiral pool synthesis and biological evaluation of C-furanosidic and acyclic LpxC inhibitors” (Eur J Med Chem, 2016).

Columns and labels:
Escherichia coli [1] = experiment: Antibacterial activity against Escherichia coli BL21(DE3) cells assessed as diameter of zone of growth inhibition after overnight incubation at 37 degC by agar disc diffusion clearance assay; format: functional
In short: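 Overnight LB broth cultures (37 °C, 200 rpm); 150 µL spread on LB agar. 6 mm filter discs loaded with 15 µL of 10 mM compound in DMSO. DMSO disc as negative control, CHIR-090 as positive control. Plates kept overnight at 37 °C, then diameter of the growth-inhibition zone measured.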

[2] = Inhibition of Escherichia coli BL21(DE3) LpxC C63A mutant using UDP-3-O-(R-3-hydroxymyristoyl)-N-acetylglucosamine as substrate incubated for 30 mins by Cheng-Prusoff equation analysis
[3] = Inhibition of Escherichia coli BL21(DE3) LpxC C63A mutant using UDP-3-O-(R-3-hydroxymyristoyl)-N-acetylglucosamine as substrate incubated for 30 mins by o-phthaldialdehyde-2-mercaptoethanol based fluorescence assay
Escherichia coli [4] = experiment: Antibacterial activity against envA mutant Escherichia coli D22 cells assessed as diameter of zone of growth inhibition after overnight incubation at 37 degC by agar disc diffusion clearance assay; format: functional
In short: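 E. coli D22 (defective strain) grown overnight in LB broth at 37 °C, 200 rpm; 150 µL of overnight suspension spread on LB agar. 6 mm filter paper discs loaded with 15 µL compound (10 mM in DMSO); DMSO disc as negative control, CHIR-090 as positive control. Plates incubated overnight at 37 °C; growth-inhibition zone diameter measured.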

O=C(NO)[C@H](CO)O[C@@H](CO)c1ccc(C#Cc2ccc(CN3CCOCC3)cc2)cc1
diameter of the inhibition zone (DIZ) (Escherichia coli [1]): 14.3 mm | Ki [2]: 2.9 µM | IC50 [3]: 21 µM | diameter of the inhibition zone (DIZ) (Escherichia coli [4]): 27.9 mm

O=C(NO)[C@@H]1C[C@H](O)[C@H](c2ccc(C#Cc3ccc(CN4CCOCC4)cc3)cc2)O1
diameter of the inhibition zone (DIZ) (Escherichia coli [1]): <6 mm | Ki [2]: 12 µM | IC50 [3]: 87 µM | diameter of the inhibition zone (DIZ) (Escherichia coli [4]): 15.3 mm

O=C(NO)[C@H](CO)O[C@H](CO)c1ccc(C#Cc2ccccc2)cc1
diameter of the inhibition zone (DIZ) (Escherichia coli [1]): <6 mm | Ki [2]: > 27.6 µM | IC50 [3]: > 200 µM | diameter of the inhibition zone (DIZ) (Escherichia coli [4]): 16.2 mm

O=C(NO)[C@H](CO)O[C@H](CO)c1ccc(C#CC#Cc2ccccc2)cc1
diameter of the inhibition zone (DIZ) (Escherichia coli [1]): 13.7 mm | Ki [2]: 0.23 µM | IC50 [3]: 1.7 µM | diameter of the inhibition zone (DIZ) (Escherichia coli [4]): 21.3 mm

O=C(NO)[C@H](CO)O[C@H](CO)c1ccc(C#Cc2ccc(CN3CCOCC3)cc2)cc1
diameter of the inhibition zone (DIZ) (Escherichia coli [1]): 9.6 mm | Ki [2]: 0.35 µM | IC50 [3]: 2.6 µM | diameter of the inhibition zone (DIZ) (Escherichia coli [4]): 20.4 mm

O=C(NO)[C@@H]1O[C@H](c2ccc(C#Cc3ccccc3)cc2)[C@@H](O)[C@H]1O
diameter of the inhibition zone (DIZ) (Escherichia coli [1]): <6 mm | Ki [2]: > 27.6 µM | IC50 [3]: > 200 µM | diameter of the inhibition zone (DIZ) (Escherichia coli [4]): 16.3 mm

O=C(NO)[C@@H](CO)O[C@H](CO)c1ccc(C#Cc2ccc(CN3CCOCC3)cc2)cc1
diameter of the inhibition zone (DIZ) (Escherichia coli [1]): 16 mm | Ki [2]: 1.1 µM | IC50 [3]: 8 µM | diameter of the inhibition zone (DIZ) (Escherichia coli [4]): 26.1 mm

O=C(NO)[C@@H](CO)O[C@@H](CO)c1ccc(C#Cc2ccccc2)cc1
diameter of the inhibition zone (DIZ) (Escherichia coli [1]): <6 mm | Ki [2]: > 27.6 µM | IC50 [3]: > 200 µM | diameter of the inhibition zone (DIZ) (Escherichia coli [4]): 9.3 mm

O=C(NO)[C@@H](CO)O[C@@H](CO)c1ccc(C#CC#Cc2ccccc2)cc1
diameter of the inhibition zone (DIZ) (Escherichia coli [1]): 7.1 mm | Ki [2]: 2.7 µM | IC50 [3]: 20 µM | diameter of the inhibition zone (DIZ) (Escherichia coli [4]): 10.5 mm

O=C(NO)[C@H](CO)O[C@@H](CO)c1ccc(C#CC#Cc2ccccc2)cc1
diameter of the inhibition zone (DIZ) (Escherichia coli [1]): 9 mm | Ki [2]: 0.6 µM | IC50 [3]: 4.4 µM | diameter of the inhibition zone (DIZ) (Escherichia coli [4]): 18 mm

CC1(C)O[C@@H]2[C@H](O1)[C@H](c1ccc(C#Cc3ccc(CN4CCOCC4)cc3)cc1)O[C@@H]2C(=O)NO
diameter of the inhibition zone (DIZ) (Escherichia coli [1]): <6 mm | Ki [2]: > 27.6 µM | IC50 [3]: > 200 µM | diameter of the inhibition zone (DIZ) (Escherichia coli [4]): 14.7 mm

O=C(NO)[C@@H]1O[C@@H](c2ccc(C#Cc3ccccc3)cc2)[C@@H](O)[C@H]1O
diameter of the inhibition zone (DIZ) (Escherichia coli [1]): <6 mm | Ki [2]: 3.3 µM | IC50 [3]: 24 µM | diameter of the inhibition zone (DIZ) (Escherichia coli [4]): 18 mm

O=C(NO)[C@@H]1O[C@@H](c2ccc(C#Cc3ccc(CN4CCOCC4)cc3)cc2)[C@@H](O)[C@H]1O
diameter of the inhibition zone (DIZ) (Escherichia coli [1]): <6 mm | Ki [2]: 1.4 µM | IC50 [3]: 10 µM | diameter of the inhibition zone (DIZ) (Escherichia coli [4]): 22.1 mm

O=C(NO)[C@@H]1O[C@H](c2ccc(C#CC#Cc3ccccc3)cc2)[C@@H](O)[C@H]1O
diameter of the inhibition zone (DIZ) (Escherichia coli [1]): 10.7 mm | Ki [2]: 0.69 µM | IC50 [3]: 5 µM | diameter of the inhibition zone (DIZ) (Escherichia coli [4]): 14.5 mm

O=C(NO)[C@H]1O[C@@H](c2ccc(C#CC#Cc3ccccc3)cc2)[C@@H](O)[C@H]1O
diameter of the inhibition zone (DIZ) (Escherichia coli [1]): <6 mm | Ki [2]: 4.4 µM | IC50 [3]: 32 µM | diameter of the inhibition zone (DIZ) (Escherichia coli [4]): 9 mm

O=C(NO)[C@@H](CO)O[C@@H](CO)c1ccc(C#Cc2ccc(CN3CCOCC3)cc2)cc1
diameter of the inhibition zone (DIZ) (Escherichia coli [1]): <6 mm | Ki [2]: 25 µM | IC50 [3]: 180 µM | diameter of the inhibition zone (DIZ) (Escherichia coli [4]): 20.3 mm

O=C(NO)[C@H]1O[C@H](c2ccc(C#Cc3ccccc3)cc2)[C@@H](O)[C@H]1O
diameter of the inhibition zone (DIZ) (Escherichia coli [1]): 6.8 mm | Ki [2]: 5.9 µM | IC50 [3]: 43 µM | diameter of the inhibition zone (DIZ) (Escherichia coli [4]): 13.6 mm

CO[C@@H]1[C@H](O)[C@H](c2ccc(C#Cc3ccc(CN4CCOCC4)cc3)cc2)O[C@@H]1C(=O)NO
diameter of the inhibition zone (DIZ) (Escherichia coli [1]): <6 mm | Ki [2]: > 27.6 µM | IC50 [3]: > 200 µM | diameter of the inhibition zone (DIZ) (Escherichia coli [4]): 11.7 mm

O=C(NO)[C@H]1O[C@@H](c2ccc(C#Cc3ccccc3)cc2)[C@@H](O)[C@H]1O
diameter of the inhibition zone (DIZ) (Escherichia coli [1]): <6 mm | Ki [2]: > 27.6 µM | IC50 [3]: > 200 µM | diameter of the inhibition zone (DIZ) (Escherichia coli [4]): 6.5 mm

O=C(NO)[C@H]1O[C@H](c2ccc(C#Cc3ccc(CN4CCOCC4)cc3)cc2)[C@@H](O)[C@H]1O
diameter of the inhibition zone (DIZ) (Escherichia coli [1]): 9.8 mm | Ki [2]: 4.7 µM | IC50 [3]: 34 µM | diameter of the inhibition zone (DIZ) (Escherichia coli [4]): 20.2 mm

CO[C@H]1[C@@H](O)[C@@H](C(=O)NO)O[C@H]1c1ccc(C#Cc2ccc(CN3CCOCC3)cc2)cc1
diameter of the inhibition zone (DIZ) (Escherichia coli [1]): <6 mm | Ki [2]: > 27.6 µM | IC50 [3]: > 200 µM | diameter of the inhibition zone (DIZ) (Escherichia coli [4]): 20.5 mm

O=C(NO)[C@H](CO)O[C@@H](CO)c1ccc(C#Cc2ccccc2)cc1
diameter of the inhibition zone (DIZ) (Escherichia coli [1]): 6.8 mm | Ki [2]: 21 µM | IC50 [3]: 150 µM | diameter of the inhibition zone (DIZ) (Escherichia coli [4]): 21.3 mm

O=C(NO)[C@@H]1O[C@H](c2ccc(C#Cc3ccc(CN4CCOCC4)cc3)cc2)[C@@H](O)[C@H]1O
diameter of the inhibition zone (DIZ) (Escherichia coli [1]): <6 mm | Ki [2]: 5.8 µM | IC50 [3]: 42 µM

O=C(NO)[C@H]1O[C@@H](c2ccc(C#Cc3ccc(CN4CCOCC4)cc3)cc2)[C@@H](O)[C@H]1O
diameter of the inhibition zone (DIZ) (Escherichia coli [1]): <6 mm | Ki [2]: > 27.6 µM | IC50 [3]: > 200 µM | diameter of the inhibition zone (DIZ) (Escherichia coli [4]): 13.2 mm

O=C(NO)[C@@H]1O[C@@H](c2ccc(C#CC#Cc3ccccc3)cc2)[C@@H](O)[C@H]1O
diameter of the inhibition zone (DIZ) (Escherichia coli [1]): <6 mm | Ki [2]: 2.1 µM | IC50 [3]: 15 µM | diameter of the inhibition zone (DIZ) (Escherichia coli [4]): 15.7 mm

O=C(NO)c1ccc(-c2ccc(C#Cc3ccccc3)cc2)o1
diameter of the inhibition zone (DIZ) (Escherichia coli [1]): <6 mm | diameter of the inhibition zone (DIZ) (Escherichia coli [4]): 8 mm
